Measured values pooled from the literature.
Lines come from different studies, so protocols differ.
Medium: plasma

N=C(N)NCCC[C@H](NC(=O)[C@H](Cc1ccccc1)NC(=O)[C@H](CCC(N)=O)NC(=O)OCc1ccccc1)C(=O)c1nccs1 — AUC(0-t) (female C57BL/6 mouse; intravenous; 5 mg/kg): 1180 ng·h/mL
CN(C)C1(CNC(=O)c2ccc3c(c2)CCN3C(=O)c2ccccc2)CCOCC1 — AUC(0-inf) (male CD-1 mouse; intraperitoneal; 30 mg/kg): 246 ng·h/mL
C[C@@H](O)[C@@H]1NC(=O)CNC(=O)[C@H](Cc2c[nH]cn2)NC(=O)[C@H](Cc2c[nH]c3ccccc23)NC(=O)[C@H](CC(N)=O)NC(=O)CNC(=O)C[C@@H](C(=O)N[C@@H](Cc2c[nH]c3ccccc23)C(=O)N[C@@H](Cc2ccccc2)C(=O)N[C@@H](Cc2ccccc2)C(=O)N[C@@H](CC(N)=O)C(=O)N[C@@H](Cc2ccc(O)cc2)C(=O)N[C@@H](Cc2ccc(O)cc2)C(=O)N[C@@H](Cc2c[nH]c3ccccc23)C(=O)O)NC(=O)[C@@H]2CCCN2C(=O)[C@H](CO)NC1=O — AUC(0-t) (mouse; intravenous; 3 mg/kg): 35100 ng·h/mL
CC[C@H](C)[C@H](NC(=O)[C@H](Cc1ccccc1)NC(=O)[C@H](CCC(=O)O)NC(=O)[C@H](CCCCN)NC(=O)[C@H](C)NC(=O)[C@H](C)NC(=O)[C@H](CCC(N)=O)NC(=O)CNC(=O)[C@H](CCC(=O)O)NC(=O)[C@H](CC(C)C)NC(=O)[C@H](Cc1ccc(O)cc1)NC(=O)[C@H](CO)NC(=O)[C@H](CO)NC(=O)[C@@H](NC(=O)[C@H](CC(=O)O)NC(=O)[C@H](CO)NC(=O)[C@@H](NC(=O)[C@H](Cc1ccccc1)NC(=O)[C@@H](NC(=O)CNC(=O)[C@H](CCC(=O)O)NC(=O)[C@H](C)NC(=O)N(N)Cc1c[nH]cn1)[C@@H](C)O)[C@@H](C)O)C(C)C)C(=O)N[C@@H](C)C(=O)N[C@@H](Cc1c[nH]c2ccccc12)C(=O)N[C@@H](CC(C)C)C(=O)N[C@H](C(=O)N[C@@H](CCCNC(=N)N)C(=O)NCC(=O)N[C@@H](CCCNC(=N)N)C(=O)NCC(=O)O)C(C)C — AUC(0-t) (male CD-1 mouse; intravenous; 1 mg/kg; single dose): 2390 ng·h/mL
COc1cc(C(=O)c2nc(-c3cccc4[nH]ccc34)c[nH]2)cc(OC)c1OC — AUC(0-t) (male CD-1 mouse; intraperitoneal; 15 mg/kg): 1510 ng·h/mL
CC(C)[C@]12O[C@H]1[C@@H]1O[C@]13[C@]1(O[C@H]1C[C@H]1C4=C(CC[C@@]13C)C(=O)OC4)[C@@H]2O — AUC(0-inf) (SCID mouse; intravenous; 0.6 mg/kg): 619 ng·h/mL
O=C1CCC(N2Cc3c(ccc4c3OCC43CCN(Cc4ccccc4)CC3)C2=O)C(=O)N1 (stereo not drawn) — AUC(0-inf) (male CD-1 mouse; oral; 3 mg/kg): 1340 ng·h/mL
CCOC(=O)c1c(NC(=O)CNC(C)C)sc2c1CCCCC2 — AUC(0-t) (male mouse; intraperitoneal; 100 mg/kg; single dose): 19300 ng·h/mL
CC(C)=CCC[C@](C)(O[C@@H]1O[C@H](CO)[C@@H](O)[C@H](O)[C@H]1O)[C@H]1CC[C@]2(C)[C@@H]1[C@H](O)C[C@@H]1[C@@]3(C)CC[C@H](O)C(C)(C)[C@@H]3CC[C@]12C — AUC(0-t) (mouse; oral; 10 mg/kg): 655 ng·h/mL
